Among the data in ChEMBL document CHEMBL3351274, “Sensitization of tumor necrosis factor-related apoptosis-inducing ligand (TRAIL)-resistant primary prostate cancer cells by isoegomaketone from Perilla frutescens” (J Nat Prod, 2014) are Ratio and Activity values, retold here.

Series [1] can be described thus: Induction of apoptosis in human RC-58T/h/SA#4 cells assessed as Bax activation at 20 uM after 24 hrs by immunoblotting analysis relative to untreated control. Format: functional. A digest of the protocol: (§1)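 Cells grown in DMEM/10% FBS at 37 °C, 5% CO2, then treated 24 h with compound (20 μM) with or without TRAIL (100 ng/mL). Whole lysates were used for Bax and Bcl-2. Cytosolic and mitochondrial fractions were prepared with a mitochondria isolation kit for AIF and cytochrome c. Blotting used 10 μg protein/lane, 12% SDS-PAGE, nitrocellulose, overnight primary antibody at 4 °C and ECL detection.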

A further series is filed under the species Homo sapiens. As to the kind of experiment: Induction of apoptosis in human RC-58T/h/SA#4 cells assessed as AIF level in mitochondria at 20 uM after 24 hrs by immunoblotting analysis relative to untreated control. The format is functional, cell-based. A digest of the protocol:
as §1
In general terms: Immunoblotting shows a protein as a band on a membrane.

The nature of series [2]: Sensitization of TRAIL-induced apoptosis in human RC-58T/h/SA#4 cells assessed as cytochrome C level in cytosol at 20 uM after 24 hrs by immunoblotting analysis relative to untreated control. Format: functional. The method in brief:
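Cells given 20 μM compound and/or 100 ng/mL TRAIL for 24 h. Mitochondrial and cytosolic fractions prepared with a mitochondria isolation kit. Fractions resolved by 12% SDS-PAGE at 10 μg/lane and immunoblotted with anti-cytochrome c or anti-AIF overnight at 4 °C, then HRP secondary and ECL detection.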

A short description of series [3]: Induction of apoptosis in human RC-58T/h/SA#4 cells assessed as DR4 expression at 10 uM after 24 hrs by immunoblotting analysis relative to untreated control. Format: functional.
A short description of series [4]: Induction of apoptosis in human RC-58T/h/SA#4 cells assessed as DR5 expression at 2.5 uM after 24 hrs by immunoblotting analysis relative to untreated control. Format: functional.
The nature of series [5]: Induction of apoptosis in human RC-58T/h/SA#4 cells assessed as DR4 expression at 20 uM after 3 hrs by immunoblotting analysis relative to untreated control. Format: functional.
The nature of series [6]: Induction of apoptosis in human RC-58T/h/SA#4 cells assessed as DR4 expression at 20 uM after 6 hrs by immunoblotting analysis relative to untreated control. Format: functional.
Series [7] in a line: Induction of apoptosis in human RC-58T/h/SA#4 cells assessed as DR5 expression at 20 uM after 18 hrs by immunoblotting analysis relative to untreated control. The format is functional.
A short description of series [8]: Sensitization of TRAIL-induced apoptosis in human RC-58T/h/SA#4 cells assessed as procaspase-8 activation at 20 uM after 24 hrs by immunoblotting analysis in presence of Dr5 Fc chimera relative to untreated control. Format: functional. A digest of the protocol:
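Cells pretreated 2 h with 100 ng/mL DR5 Fc chimera, then given 20 μM compound and/or 100 ng/mL TRAIL for 24 h. Total lysates immunoblotted (12% SDS-PAGE, nitrocellulose) for caspase-3, -8, -9 and PARP cleavage, with HRP secondary and ECL detection.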

Series [9] in a line: Induction of apoptosis in human RC-58T/h/SA#4 cells assessed as p53 expression at 5 uM after 24 hrs by immunoblotting analysis relative to untreated control. Format: functional. The method in brief:
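RC-58T/h/SA#4 cells (DMEM, 10% FBS, 37 °C, 5% CO2) exposed to the compound over a concentration range or time course. Lysates run on 12% SDS-PAGE at 10 μg protein/lane, transferred to nitrocellulose and blocked with BSA. Blots probed overnight at 4 °C with anti-p53, then HRP secondary antibody, ECL detection; β-actin as loading control.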

Series [10] is described as follows: Induction of apoptosis in human RC-58T/h/SA#4 cells assessed as CHOP expression at 40 uM after 24 hrs by immunoblotting analysis relative to untreated control. Format: functional. A digest of the protocol: (§2)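 RC-58T/h/SA#4 cells seeded at 5 × 10^4 cells/mL and cultured 24 h, then given compound across a concentration series or at fixed dose over a time course. Lysates were quantified by BCA. 10 μg protein/lane run on 12% SDS-PAGE and transferred to nitrocellulose. Blots probed for p53, CHOP and β-actin with HRP secondary and ECL.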

Series [11] is described as follows: Induction of apoptosis in human RC-58T/h/SA#4 cells assessed as p53 expression at 20 uM after 12 hrs by immunoblotting analysis relative to untreated control. The format is functional. The method in brief: as §2
Series [12] in a line: Induction of apoptosis in human RC-58T/h/SA#4 cells assessed as p53 expression at 20 uM after 18 hrs by immunoblotting analysis relative to untreated control. The format is functional. A digest of the protocol:
as §2

Series [13] can be described thus: Induction of apoptosis in human RC-58T/h/SA#4 cells assessed as CHOP expression at 20 uM after 3 hrs by immunoblotting analysis relative to untreated control. Format: functional. A digest of the protocol:
as §2

A short description of series [14]: Induction of apoptosis in human RC-58T/h/SA#4 cells assessed as CHOP expression at 20 uM after 12 hrs by immunoblotting analysis relative to untreated control. Format: functional. A digest of the protocol: as §2
Series [15] is described as follows: Induction of apoptosis in human RC-58T/h/SA#4 cells assessed as CHOP expression at 20 uM after 18 hrs by immunoblotting analysis relative to untreated control. The format is functional. The method in brief:
as §2

Series [16] can be described thus: Induction of ROS generation in human RC-58T/h/SA#4 cells at 10 uM after 30 mins by flow cytometry (reference value: 1.9%). Format: functional. On the technique in general: In flow cytometry, cells or beads pass a laser one at a time.
A short description of series [17]: Sensitization of TRAIL-induced cytotoxicity against human RWPE1 cells assessed as cell viability at 20 uM after 24 hrs by SRB assay. Format: cell-based. To be noted: rwpe-1, 24 h. A digest of the protocol: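 Cells seeded at 5 × 10^4 cells/mL, grown in DMEM with 10% FBS, and given the compound with or without 100 ng/mL TRAIL for 24 h at 37 °C, 5% CO2. RWPE-1 tested at 20 μM. Cells fixed in 12% TCA for 1 h at 4 °C, stained 1 h with 0.4% SRB, washed in 1% acetic acid, dye dissolved in 10 mM Tris and absorbance read. Three experiments, means ± SD.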
(In general: Sulforhodamine B stains cellular protein and so reports cell mass.)

Series [18] in a line: Induction of apoptosis in human RC-58T/h/SA#4 cells assessed as accumulation at Sub-G1 phase at 20 uM after 24 hrs by annexin-V/propidium iodide staining-based flow cytometry (reference value: 4.8%). Format: functional.
Series [19] is described as follows: Sensitization of TRAIL-induced apoptosis in human RC-58T/h/SA#4 cells assessed as procaspase-8 activation at 20 uM after 24 hrs by immunoblotting analysis relative to untreated control. Format: functional. The method in brief: (§3)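 Cells seeded at 5 × 10^4 cells/mL and cultured 24 h, then given 20 μM compound and/or 100 ng/mL TRAIL for 24 h. Whole-cell lysate made in Tris/NaCl/EDTA/NaF/pyrophosphate/PMSF/aprotinin buffer, 30 min on ice, protein measured by BCA. 12% SDS-PAGE at 10 μg/lane, nitrocellulose blot, primary antibodies (caspase-3, -8, -9, Bax, Bcl-2, PARP) overnight at 4 °C, HRP secondary, ECL.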

Series [20] can be described thus: Induction of apoptosis in human RC-58T/h/SA#4 cells assessed as procaspase-8 activation at 20 uM after 24 hrs by immunoblotting analysis relative to untreated control. The format is functional. The method in brief: as §3
The nature of series [21]: Induction of apoptosis in human RC-58T/h/SA#4 cells assessed as procaspase-3 activation at 20 uM after 24 hrs by immunoblotting analysis relative to untreated control. The format is functional. The method in brief: as §3

Structures are written as SMILES.

With `CC(C)/C=C/C(=O)c1ccoc1`, the Ratio was determined as 1.5 in series [1]; 1.2 in the series filed under Homo sapiens; 1.2 in series [2]; 1 in [3]; 1 in series [4]; 1.2 in series [5]. In addition, the Ratio in series [6] was found to be 1.1; in series [7], 1.5; in series [8], 0.8; in [9] it was 1.2; in [10], 2; in series [11], 1.8. In addition, the Ratio in series [12] was found to be 2.2; in series [13], 1; in series [14], 1.6; in [15] it was 2; in series [19] it was 0.3; in [20] it was 1.2. In addition, the Ratio in series [21] was 1. Moreover, the Activity in series [16] is 2%; in series [17], “Toxic”; in series [18], 10.1%.
